In general, Tmax refers to the time at which the peak concentration occurs. In general, Cmax refers to the maximum level reached in the sampled fluid or tissue. The term AUC(0-t) denotes exposure summed from dosing to a finite time, without extrapolation to infinity. Higher therefore signals high exposure. In general, IC50 refers to the concentration needed to halve the response being measured.

In data set [1] the test system is Mus musculus. Put plainly: Protection against LPS-induced C57/BL6 mouse acute lung injury model assessed as improvement in structural distruption of lung tissue at 20 mg/kg via oral gavage preincubated for 30 mins followed by LPS stimulation for 6 hrs. Format: functional, organism-based. The note with it: time 6.5 hrs. In a few lines: (§1)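 Mice dosed 20 mg/kg by gavage (dexamethasone 20 mg/kg comparator), intratracheal LPS 5 mg/kg 30 min later, killed at 6 h. Right upper lobe fixed in paraformaldehyde, H&E; lung wet/dry ratio; BALF protein, total cells and neutrophils counted; n = 5 mice per group, mean ± SEM.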

In data set [2] the test system is Mus musculus. Description: Antiinflammatory activity in LPS-induced C57/BL6 mouse acute lung injury model assessed as decrease in IL-6 level in serum at 20 mg/kg via oral gavage preincubated for 30 mins followed by LPS stimulation for 6 hrs by ELISA. The note with it: time 6.5 hrs. (In general: ELISA stands for enzyme-linked immunosorbent assay.)
Data set [3] has as its system J774.A1. Description: Antiinflammatory activity in LPS-induced mouse J774.A1 cells assessed as inhibition of LPS-induced TNF-alpha transcription preincubated for 0.5 hrs followed by LPS stimulation for 6 hrs by RT-qPCR method. The settings on record: dose 5-10 µM, time 6.5 hrs. Format: functional, cell-based. In short, it runs like this: (§2)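 J774A.1 or THP-1 cells pretreated 0.5 h at 10 or 5 μM, then LPS 0.5 μg/mL for 6 h. TRIzol RNA; IL-6, TNF-α and IL-1β transcripts by RT-qPCR, normalized to β-actin and control; 3 independent experiments, mean ± SEM.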
On the technique in general: In qPCR the cycle at which signal appears reflects the starting amount.

Data set [4] concerns Mus musculus. Put plainly: Protection against LPS-induced sepsis in C57/BL6 mouse model assessed as reduction of obvious white pulp in spleen at 20 mg/kg, po preincubated with compound followed by LPS stimulation for 1 hr by H and E staining based analysis. Format: functional, organism-based. In short, it runs like this:
(§3)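 Mice given 20 mg/kg orally, then intraperitoneal LPS 20 mg/kg 1 h later; n = 12 per group. Kidney, liver, heart and spleen weighed; spleen sections H&E-stained for histology.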

The nature of data set [5]: Tmax in rat at 10 mg/kg, po. Format: ADME, organism-based. The settings on record: in vivo. In a few lines:
(§4)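 Rats dosed intravenously at 1 mg/kg or orally at 10 mg/kg; plasma pharmacokinetic parameters AUC(0-t), Tmax, T1/2, Cmax and oral bioavailability F derived from the two routes.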

The test system of data set [6] is THP-1. Description: Antiinflammatory activity in LPS-induced human THP-1 cells assessed as inhibition of LPS-induced IL-1 beta transcription preincubated for 0.5 hrs followed by LPS stimulation for 6 hrs by RT-qPCR method. Format: functional, cell-based. The settings on record: dose 5-10 µM, time 6.5 hrs. In a few lines: as §2
Data set [7] relates to Mus musculus. Description: Protection against LPS-induced C57/BL6 mouse acute lung injury model assessed as reduction in protein concentration in BALF at 20 mg/kg via oral gavage preincubated for 30 mins followed by LPS stimulation for 6 hrs. The data set is classed as functional, organism-based. The note with it: time 6.5 hrs. In short, it runs like this:
as §1

The nature of data set [8]: Cmax in rat at 1 mg/kg, iv. Format: ADME, organism-based. Also noted: dose 1 mg/kg, route iv. The note with it: in vivo. In a few lines: as §4
Data set [9] in a line: AUC (0 to t) in rat at 1 mg/kg, iv. Format: ADME, organism-based. Also on record: dose 1 mg/kg, route iv. The settings on record: in vivo. In short, it runs like this: as §4
For data set [10], the system named is THP-1. Description: Antiinflammatory activity in LPS-induced human THP-1 cells assessed as inhibition of LPS-induced IL-6 transcription preincubated for 0.5 hrs followed by LPS stimulation for 6 hrs by RT-qPCR method. The data set is classed as functional, cell-based. The settings on record: dose 5-10 µM, time 6.5 hrs. In a few lines: as §2
In another data set the test system is LX-2. Description: Antiinflammatory activity in LPS-induced human LX2 cells assessed as inhibition of LPS-induced TNF-alpha release preincubated for 30 mins followed by LPS stimulation for 24 hrs by ELISA method. The data set is classed as functional, cell-based. In short, it runs like this: (§5)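 THP-1 or LX-2 cells in DMEM with 10% FBS, 37 °C, 5% CO2. Pretreated 30 min at 10, 5, 2.5 or 1.25 μM, then LPS 0.5 μg/mL for 24 h. IL-6 and TNF-α in medium measured by ELISA, normalized to lysate total protein; mean ± SEM of 3 independent experiments.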

Data set [11] has as its system Mus musculus. Description: Protection against LPS-induced sepsis in C57/BL6 mouse model assessed as reduction in spleen enlargement at 20 mg/kg, po preincubated with compound followed by LPS stimulation for 1 hr. Format: functional, organism-based. In a few lines:
as §3

Data set [12] relates to Mus musculus. Put plainly: Antiinflammatory activity in LPS-induced C57/BL6 mouse acute lung injury model assessed as reduction in macrophage infiltration at 20 mg/kg via oral gavage preincubated for 30 mins followed by LPS stimulation for 6 hrs by immunohistochemical staining based analysis. The data set is classed as functional, organism-based. The settings on record: time 6.5 hrs. In short, it runs like this:
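Same ALI model: 20 mg/kg oral, intratracheal LPS 5 mg/kg 30 min later, lungs at 6 h. Paraffin sections given citrate (pH 6.5) antigen retrieval, 3% H2O2 and 5% BSA block, anti-F4/80 12 h at 4 °C, HRP secondary, DAB and hematoxylin; F4/80 positivity quantified; n = 5 per group.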

For data set [13], the system named is J774.A1. Put plainly: Antiinflammatory activity in LPS-induced mouse J774.A1 cells assessed as inhibition of LPS-induced IL-1 beta transcription preincubated for 0.5 hrs followed by LPS stimulation for 6 hrs by RT-qPCR method. The note with it: dose 5-10 µM, time 6.5 hrs. The data set is classed as functional, cell-based. In a few lines:
as §2

The subject of data set [14] is Mus musculus. Put plainly: Antiinflammatory activity in LPS-induced C57/BL6 mouse acute lung injury model assessed as decrease in TNF-alpha level in BALF at 20 mg/kg via oral gavage preincubated for 30 mins followed by LPS stimulation for 6 hrs by ELISA. The note with it: time 6.5 hrs.
For data set [15], the system named is Mus musculus. Put plainly: Protection against LPS-induced sepsis in C57/BL6 mouse model assessed as reduction of lymph node hyperplasia at 20 mg/kg, po preincubated with compound followed by LPS stimulation for 1 hr by H and E staining based analysis. Format: functional, organism-based. In a few lines: as §3
Data set [16] relates to THP-1. Put plainly: Antiinflammatory activity in LPS-induced human THP-1 cells assessed as inhibition of LPS-induced IL-6 release preincubated for 30 mins followed by LPS stimulation for 24 hrs by ELISA method. Format: functional, cell-based. In a few lines: as §5
The nature of data set [17]: Stability of the compound in pH 7.4 phosphate buffer measured upto 30 mins by UV-Vis analysis. Format: physicochemical. The note with it: pH 7.4, 0.5 h. In a few lines:
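Dissolved in phosphate buffer pH 7.4; UV-visible absorption (OD) recorded over 30 min.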

Data set [18] has as its system J774.A1. Put plainly: Inhibition of NF-kappaB pathway in LPS-induced mouse J774.A1 cells assessed as inhibition of IkappaB-alpha degradation preincubated with compound for 2 hrs followed by LPS-stimulation and measured after 30 mins by Western blot analysis. Format: cell-based. The note with it: dose 5-10 µM, time 2.5 hrs. In short, it runs like this: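 J774A.1 cells preincubated with 10 or 5 μM or DMSO for 2 h, then LPS 0.5 μg/mL for 30 min. RIPA lysates run on 12.5% SDS-PAGE, transferred to PVDF, blocked with 5% milk; probed for IκB-α and p-p65, with GAPDH and p65 as loading controls; ECL detection; densitometry.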
(In general: A western blot detects proteins with antibodies after separation by electrophoresis.)

Data set [19] concerns J774.A1. Description: Antiinflammatory activity in LPS-induced mouse J774.A1 cells assessed as inhibition of LPS-induced TNF-alpha release preincubated for 30 mins followed by LPS stimulation for 24 hrs by ELISA method. The data set is classed as functional, cell-based. In short, it runs like this: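 Dose-response in J774A.1 cells: 30 min pretreatment at 10, 5, 2.5 or 1.25 μM, then LPS 0.5 μg/mL for 24 h. IL-6 and TNF-α by ELISA, normalized to lysate protein; IC50 from the dose-response; 3 independent experiments, mean ± SEM.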

The subject of data set [20] is Mus musculus. Description: Protection against LPS-induced C57/BL6 mouse acute lung injury model assessed as reduction in lung wet/dry ratio at 20 mg/kg via oral gavage preincubated for 30 mins followed by LPS stimulation for 6 hrs. Format: functional, organism-based. The settings on record: time 6.5 hrs. In short, it runs like this:
as §1

For data set [21], the system named is THP-1. Put plainly: Antiinflammatory activity in LPS-induced human THP-1 cells assessed as inhibition of LPS-induced TNF-alpha release preincubated for 30 mins followed by LPS stimulation for 24 hrs by ELISA method. Format: functional, cell-based. In a few lines:
as §5

Calls of active or inactive are those of the source. No cut-off for these calls is given here.

Turning to `COc1cc2nccc(Oc3ccc(NC(=O)c4cn(-c5ccccc5)c5ccccc5c4=O)cc3)c2cc1OC`, the result in the data set on Mus musculus [1], in the data set on Mus musculus [2], in the data set on Mus musculus [4], with Mus musculus [7], with Mus musculus [11] and with Mus musculus [12] was Active. Moreover, the outcome in the data set on Mus musculus [14], in the data set with Mus musculus [15] and in the data set with Mus musculus [20] was Active. For the same compound, the inhibition entry with J774.A1 [3] is “Dose-Dependent Effect”; in the data set on THP-1 [6], “Dose-Dependent Effect”; in the data set on THP-1 [10], “Dose-Dependent Effect”; in the data set with J774.A1 [13], “Dose-Dependent Effect”; in the data set with J774.A1 [18] it was “Dose-Dependent Effect”; in the data set on J774.A1 [19] (dose 1.25-10 µM, time 24.5 hrs), “Dose-Dependent Effect”. Also, the time to peak (Tmax) in [5] is 5 h. The Cmax in data set [8] is 1360 ng/mL. For the same compound, the area under the curve AUC(0-t) in [9] is 6320 ng·h/mL. Also, the IC50 worked out at 2.91 µM in the data set with LX-2, 1.33 µM with THP-1 [16], 2.4 µM in the data set with J774.A1 [19] and 1.67 µM with THP-1 [21]. Besides, the Stability result in [17] is “Stable”.

Source of the values: ChEMBL document CHEMBL5346889, “Discovery of 4-oxo-N-phenyl-1,4-dihydroquinoline-3-carboxamide derivatives as novel anti-inflammatory agents for the treatment of acute lung injury and sepsis” (Eur J Med Chem, 2023).
